Assay results taken from ChEMBL document CHEMBL2040734, “Benzothiazoles: search for anticancer agents” (2012).

Columns and labels:
Type in all cases: functional
A498 [1] = assay: Cytotoxicity against human A498 cells assessed as cell growth at 0.01 uM after 48 hrs by sulforhodamine B assay; settings: A498, 48 h, read-out: Activity
How it was run: (§1)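 NCI-60 five-dose screen. Cells were grown in RPMI 1640 with 5% FBS and 2 mM L-glutamine and preincubated 24 h. Compound (DMSO stock) was tested at 0.01, 0.1, 1, 10 and 100 µM for 48 h at 37 °C. Cells were fixed in situ with cold TCA (final 10%) and stained with 0.4% SRB. A515 was read, and percent growth was calculated against time-zero and control plates.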

RXF 393 = assay: Cytotoxicity against human RXF393 cells assessed as cell growth at 10 uM after 48 hrs by sulforhodamine B assay; settings: RXF 393, 48 h, read-out: Activity
OVCAR-5 = assay: Cytotoxicity against human OVCAR5 cells assessed as cell growth at 100 uM after 48 hrs by sulforhodamine B assay; settings: OVCAR-5, 48 h, read-out: Activity
SF-539 = assay: Cytotoxicity against human SF539 cells assessed as cell growth at 0.01 uM after 48 hrs by sulforhodamine B assay; settings: SF-539, 48 h, read-out: Activity
UACC-257 [2] = assay: Cytotoxicity against human UACC257 cells assessed as cell growth at 0.1 uM after 48 hrs by sulforhodamine B assay; settings: UACC-257, 48 h, read-out: Activity
RPMI-8226 = assay: Cytotoxicity against human RPMI8226 cells assessed as cell growth at 1 uM after 48 hrs by sulforhodamine B assay; settings: RPMI-8226, 48 h, read-out: Activity
HCC 2998 = assay: Cytotoxicity against human HCC2998 cells assessed as cell growth at 1 uM after 48 hrs by sulforhodamine B assay; settings: HCC 2998, 48 h, read-out: Activity
How it was run: (§2)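 Five-dose NCI panel run at 0.01, 0.1, 1, 10 and 100 µM. Cells were in RPMI 1640 with 5% FBS and 2 mM L-glutamine, seeded at 5000–40,000 cells/well and pre-incubated 24 h. Drug was diluted from a DMSO stock into medium with 50 µg/ml gentamicin. Exposure was 48 h at 37 °C, 5% CO2. Cells were fixed with cold TCA and stained with 0.4% SRB, read at 515 nm. Percent growth came from time-zero, control and test absorbances.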

SF-295 [3] = assay: Cytotoxicity against human SF295 cells assessed as cell growth at 100 uM after 48 hrs by sulforhodamine B assay; settings: SF-295, 48 h, read-out: Activity
ACHN = assay: Cytotoxicity against human ACHN cells assessed as cell growth at 0.01 uM after 48 hrs by sulforhodamine B assay; settings: read-out: Activity; how it was run: as §1
SF-295 [4] = assay: Cytotoxicity against human SF295 cells assessed as cell growth at 1 uM after 48 hrs by sulforhodamine B assay; settings: SF-295, 48 h, read-out: Activity
HCT-15 = assay: Cytotoxicity against human HCT15 cells assessed as cell growth at 1 uM after 48 hrs by sulforhodamine B assay; settings: HCT-15, 48 h, read-out: Activity; how it was run: as §2
MDA-MB-231 = assay: Cytotoxicity against human MDA-MB-231 cells assessed as cell growth at 10 '-5 M after 48 hrs by sulforhodamine B assay; settings: MDA-MB-231, 48 h, read-out: Activity
HL-60(TB) = assay: Cytotoxicity against human HL-60(TB) cells assessed as cell growth at 1 uM after 48 hrs by sulforhodamine B assay; settings: HL-60, 48 h, read-out: Activity
How it was run: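 NCI five-dose screen on the HL-60(TB) leukaemia line, grown in RPMI 1640 with 5% FBS and 2 mM L-glutamine and plated for 24 h before dosing. DMSO stocks were diluted in medium. Cells were exposed 48 h at 37 °C, then settled cells were fixed in 16% TCA (final) and stained with SRB, absorbance 515 nm. Percent growth = (Ti−Tz)/(C−Tz)×100, or (Ti−Tz)/Tz×100 when Ti<Tz.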

PC-3 = assay: Cytotoxicity against human PC3 cells assessed as cell growth at 1 uM after 48 hrs by sulforhodamine B assay; settings: PC-3, 48 h, read-out: Activity
786-0 [5] = assay: Cytotoxicity against human 786-0 cells assessed as cell growth at 10 '-5 M after 48 hrs by sulforhodamine B assay; settings: 786-0, 48 h, read-out: Activity
How it was run: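 Primary NCI-60 single-dose screen at 10 µM. Cells were grown in RPMI 1640 with 5% FBS and 2 mM L-glutamine and plated 24 h before drug addition. Compound was solubilized in DMSO, then exposed for 48 h at 37 °C under 5% CO2. Cells were TCA-fixed and stained with SRB, and absorbance was read at 515 nm. Growth was expressed relative to time-zero and untreated controls.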

UACC-257 [6] = assay: Cytotoxicity against human UACC257 cells assessed as cell growth at 0.01 uM after 48 hrs by sulforhodamine B assay; settings: UACC-257, 48 h, read-out: Activity
NCI-H23 = assay: Cytotoxicity against human NCI-H23 cells assessed as cell growth at 0.01 uM after 48 hrs by sulforhodamine B assay; settings: NCI-H23, 48 h, read-out: Activity
HT-29 = assay: Cytotoxicity against human HT-29 cells assessed as cell growth at 10 '-5 M after 48 hrs by sulforhodamine B assay; settings: HT-29, 48 h, read-out: Activity
How it was run: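 Primary one-dose screen across the NCI 60-line panel at 10 µM. Cells were grown in RPMI 1640 with 5% FBS and 2 mM L-glutamine and held 24 h before drug. Drug was diluted from a DMSO concentrate. Exposure was 48 h at 37 °C, 5% CO2. Cells were fixed with TCA and stained with SRB, with absorbance read at 515 nm. Percent growth was calculated against time-zero and untreated control.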

MDA-MB-468 = assay: Growth inhibition of human MDA-MB-468 cells after 48 hrs by sulforhodamine B assay; settings: MDA-MB-468, 48 h; for CC50: read-out: LC50 (the source's name)
How it was run: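 Adherent NCI-60 lines were grown in RPMI 1640 with 5% FBS and 2 mM L-glutamine, plated at 5000–40,000 cells/well and preincubated 24 h. They were then exposed to five concentrations (0.01–100 µM, from a DMSO stock) for 48 h at 37 °C, 5% CO2. Cells were fixed with cold TCA (10% final, 60 min, 4 °C) and stained with 0.4% SRB. Dye was solubilized in 10 mM Tris base and A515 read. GI50 was derived from time-zero, control and treated absorbances.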

786-0 [7] = assay: Cytotoxicity against human 786-0 cells assessed as cell growth at 1 uM after 48 hrs by sulforhodamine B assay; settings: 786-0, 48 h, read-out: Activity; how it was run: as §1
A498 [8] = assay: Cytotoxicity against human A498 cells assessed as cell growth at 0.1 uM after 48 hrs by sulforhodamine B assay; settings: A498, 48 h, read-out: Activity; how it was run: as §1
CCRF-CEM = assay: Cytotoxicity against human CCRF-CEM cells assessed as cell growth at 0.1 uM after 48 hrs by sulforhodamine B assay; settings: read-out: Activity
How it was run: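 CCRF-CEM suspension leukemia cells in RPMI 1640 with 5% FBS and 2 mM L-glutamine, plated 24 h before dosing. Five concentrations (0.01–100 µM) were applied from a DMSO stock for 48 h at 37 °C. Settled cells were fixed with 80% TCA (final 16%) and stained with SRB, with read-out at 515 nm. Percent growth was derived from time-zero and control absorbances.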

SMILES	growth at 0.01 µM (A498 [1]) [%]	growth at 10 µM (RXF 393) [%]	growth at 100 µM (OVCAR-5) [%]	growth at 0.01 µM (SF-539) [%]	growth at 0.1 µM (UACC-257 [2]) [%]	growth at 1 µM (RPMI-8226) [%]	growth at 1 µM (HCC 2998) [%]	growth at 100 µM (SF-295 [3]) [%]	growth at 0.01 µM (ACHN) [%]	growth at 1 µM (SF-295 [4]) [%]	growth at 1 µM (HCT-15) [%]	growth at 10 µM (MDA-MB-231) [%]	growth at 1 µM (HL-60(TB)) [%]	growth at 1 µM (PC-3) [%]	growth at 10 µM (786-0 [5]) [%]	growth at 0.01 µM (UACC-257 [6]) [%]	growth at 0.01 µM (NCI-H23) [%]	growth at 10 µM (HT-29) [%]	GI50 (MDA-MB-468) [nM]	TGI (MDA-MB-468) [nM]	also measured
Cc1ccc2nc(Nc3c(C)cccc3C)sc2c1	75	27	78	99	99	75	70	14	97	44	48	47	56	68	57.8	101	94	9.15	330	> 100000	CC50 (MDA-MB-468): > 100000 nM; growth at 1 µM (786-0 [7]): 81%; growth at 0.1 µM (A498 [8]): 68%; growth at 0.1 µM (CCRF-CEM): 89%
Clc1cccc(Cl)c1Nc1nc2cccc(Cl)c2s1	85	-73	-96	97	101	46	70	-51	99	33	59	-66.8	63	38	-59.7	102	95	-67.6	343	1740	CC50 (MDA-MB-468): 5790 nM; growth at 1 µM (786-0 [7]): 52%; growth at 0.1 µM (A498 [8]): 67%; growth at 0.1 µM (CCRF-CEM): 93%
